ChEMBL document CHEMBL4265954, “Discovery of potent liver-selective stearoyl-CoA desaturase-1 (SCD1) inhibitors, thiazole-4-acetic acid derivatives, for the treatment of diabetes, hepatic steatosis, and obesity” (Eur J Med Chem, 2018)
Values after ≈ are worked out from the molar mass of the structure shown. Active and inactive are the calls of the source. The rule behind the calls is not given here.

What was measured:
Acyl-CoA desaturase 1 = biological target: T1, Acyl-CoA desaturase 1 (Mus musculus, UniProt P13516); test: Inhibition of mouse liver microsome SCD assessed as reduction in [3H]H2O production using stearoyl [9,10-3H]CoA as substrate in presence of NADH incubated for 30 mins by scintillation counting method; assay type: microsomes
T1 sequence (P13516 whole entry): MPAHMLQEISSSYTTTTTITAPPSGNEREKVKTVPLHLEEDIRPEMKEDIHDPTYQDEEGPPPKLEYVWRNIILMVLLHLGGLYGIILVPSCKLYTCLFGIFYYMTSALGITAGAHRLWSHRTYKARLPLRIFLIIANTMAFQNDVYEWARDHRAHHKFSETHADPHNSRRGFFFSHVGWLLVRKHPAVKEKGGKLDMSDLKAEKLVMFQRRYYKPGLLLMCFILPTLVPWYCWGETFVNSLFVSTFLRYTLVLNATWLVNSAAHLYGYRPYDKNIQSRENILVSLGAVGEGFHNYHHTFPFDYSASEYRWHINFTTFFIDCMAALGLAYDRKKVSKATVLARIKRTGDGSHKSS
How it was run: (§1)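 Desaturation of [9,10-3H]stearoyl-CoA measured as released [3H]H2O. Water was separated from charcoal-adsorbed substrate by filtration and counted by scintillation. Remaining activity = (compound − background)/(control − background). DMSO wells served as control and pre-stopped wells as background. IC50 was interpolated from the two points bracketing 50%.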

[1] = AUC (0 to infinity) in C57BL/6J mouse at 10 mg/kg, po; assay type: ADME, organism-based; parameters: dose 10 mg/kg, time infinity, route oral; settings: in vivo
Mus musculus [2] = test: Ex vivo inhibition of SCD1 in C57BL/6J mouse eyelid assessed as residual activity at 100 mg/kg, po treated for 24 hrs followed by incubation with [14C]stearoyl-CoA substrate for 30 mins by TLC assay relative to control; assay type: organism-based
How it was run: (§2)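 Male 6-week-old C57BL/6J mice dosed orally as a suspension in 0.5% methylcellulose. Liver or eyelid was taken 6 or 24 h later and homogenized in 100 mM Tris-HCl pH 7.4 with 0.25 M sucrose. S9 was obtained at 10,000 × g, 4 °C. S9 was incubated with [14C]stearoyl-CoA, NADH, MgCl2 and cytochrome b5 at room temperature, 10 min for liver and 30 min for eyelid. Lipids were saponified and run on AgNO3 TLC to quantify stearate and oleate. Result is % of vehicle control.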

Mus musculus [3] = test: Ex vivo inhibition of SCD1 in C57BL/6J mouse eyelid assessed as residual activity at 0.1 mg/kg, po treated for 24 hrs followed by incubation with [14C]stearoyl-CoA substrate for 30 mins by TLC assay relative to control; assay type: organism-based; how it was run: as §2
Mus musculus [4] = test: Ex vivo inhibition of SCD1 in C57BL/6J mouse liver assessed as residual activity at 10 mg/kg, po treated for 6 hrs followed by incubation with [14C]stearoyl-CoA substrate for 10 mins by TLC assay relative to control; assay type: functional; how it was run: as §2
Mus musculus [5] = test: Ex vivo inhibition of SCD1 in C57BL/6J mouse liver assessed as residual activity at 0.1 mg/kg, po treated for 24 hrs followed by incubation with [14C]stearoyl-CoA substrate for 10 mins by TLC assay relative to control; assay type: functional; how it was run: as §2
Mus musculus [6] = test: Ex vivo inhibition of SCD1 in C57BL/6J mouse liver treated orally for 6 hrs followed by incubation with [14C]stearoyl-CoA substrate for 10 mins by TLC assay; assay type: functional, organism-based; how it was run: as §2
[7] = biological target: Acyl-CoA (8-3)-desaturase (Homo sapiens, UniProt O60427); test: Inhibition of delta-5 fatty acid desaturase (unknown origin)
Mus musculus [8] = test: Ex vivo inhibition of SCD1 in C57BL/6J mouse eyelid assessed as residual activity at 10 mg/kg, po treated for 24 hrs followed by incubation with [14C]stearoyl-CoA substrate for 30 mins by TLC assay relative to control; assay type: organism-based; how it was run: as §2
[9] = Oral bioavailability in C57BL/6J mouse at 10 mg/kg; assay type: ADME, organism-based; settings: in vivo
How it was run: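 Two male C57BL/6J mice per route, 10 mg/kg po and 1 mg/kg iv. Plasma concentration–time profiles gave Cmax, tmax, terminal half-life and AUC0-inf. Bioavailability was derived from the po and iv data.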

[10] = Solubility of the compound in PBS at pH 7.2; assay type: physicochemical
Mus musculus [11] = test: Ex vivo inhibition of SCD1 in C57BL/6J mouse liver assessed as residual activity at 1 mg/kg, po treated for 6 hrs followed by incubation with [14C]stearoyl-CoA substrate for 10 mins by TLC assay relative to control; assay type: functional; how it was run: as §2
Mus musculus [12] = test: Ex vivo inhibition of SCD1 in C57BL/6J mouse eyelid assessed as residual activity at 0.1 mg/kg, po treated for 6 hrs followed by incubation with [14C]stearoyl-CoA substrate for 30 mins by TLC assay relative to control; assay type: organism-based; how it was run: as §2
Stearoyl-CoA desaturase = biological target: T2, Stearoyl-CoA desaturase (Homo sapiens, UniProt O00767); test: Inhibition of recombinant human SCD1 expressed in baculovirus expression system assessed as reduction in [3H]H2O production using stearoyl [9,10-3H]CoA as substrate in presence of NADH incubated for 30 mins by scintillation counting method; how it was run: as §1
T2 sequence (O00767 whole entry): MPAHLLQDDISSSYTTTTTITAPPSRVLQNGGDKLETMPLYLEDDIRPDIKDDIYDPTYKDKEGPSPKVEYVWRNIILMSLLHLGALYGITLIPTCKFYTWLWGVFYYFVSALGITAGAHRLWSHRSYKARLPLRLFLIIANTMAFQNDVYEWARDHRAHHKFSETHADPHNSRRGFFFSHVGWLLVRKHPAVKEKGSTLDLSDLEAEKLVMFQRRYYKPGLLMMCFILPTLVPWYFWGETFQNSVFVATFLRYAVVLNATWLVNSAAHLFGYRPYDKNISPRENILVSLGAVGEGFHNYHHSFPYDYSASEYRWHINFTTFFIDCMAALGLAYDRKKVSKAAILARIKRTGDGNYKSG

Mus musculus [13] = test: Ex vivo inhibition of SCD1 in C57BL/6J mouse eyelid assessed as residual activity at 10 mg/kg, po treated for 6 hrs followed by incubation with [14C]stearoyl-CoA substrate for 30 mins by TLC assay relative to control; assay type: organism-based; how it was run: as §2
Mus musculus [14] = test: Antiobesity activity in high fat diet fed C57BL/6J mouse assessed as reduction in diet-induced body weight gain at 10 mg/kg, po administered as diet mixture for 43 days relative to control; assay type: functional
How it was run: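 C57BL/6J mice, individually housed, fed HFD for one month, then given HFD admixed with drug (0.0040% for 3 mg/kg/day, 0.0133% for 10 mg/kg/day) for 43 days, from 10 to 16 weeks of age. Chow-fed normal group as control. Body weight measured every 3–4 days. Mean ± SD, n=5–8. Dunnett's test versus HFD control.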

Mus musculus [15] = test: Ex vivo inhibition of SCD1 in C57BL/6J mouse liver assessed as residual activity at 0.1 mg/kg, po treated for 6 hrs followed by incubation with [14C]stearoyl-CoA substrate for 10 mins by TLC assay relative to control; assay type: functional; how it was run: as §2
Mus musculus [16] = test: Ex vivo inhibition of SCD1 in C57BL/6J mouse liver assessed as residual activity at 10 mg/kg, po treated for 24 hrs followed by incubation with [14C]stearoyl-CoA substrate for 10 mins by TLC assay relative to control; assay type: functional; how it was run: as §2
[17] = Apparent permeability of the compound in human Caco2 cells; assay type: ADME, cell-based; settings: Caco-2
Mus musculus [18] = test: Ex vivo inhibition of SCD1 in C57BL/6J mouse liver assessed as residual activity at 1 mg/kg, po treated for 24 hrs followed by incubation with [14C]stearoyl-CoA substrate for 10 mins by TLC assay relative to control; assay type: functional; how it was run: as §2
Mus musculus [19] = test: Ex vivo inhibition of SCD1 in C57BL/6J mouse eyelid assessed as residual activity at 1 mg/kg, po treated for 24 hrs followed by incubation with [14C]stearoyl-CoA substrate for 30 mins by TLC assay relative to control; assay type: organism-based; how it was run: as §2
Mus musculus [20] = test: Ex vivo inhibition of SCD1 in C57BL/6J mouse eyelid assessed as residual activity at 1 mg/kg, po treated for 6 hrs followed by incubation with [14C]stearoyl-CoA substrate for 30 mins by TLC assay relative to control; assay type: organism-based; how it was run: as §2
Mus musculus [21] = test: Ex vivo inhibition of SCD1 in C57BL/6J mouse eyelid treated orally for 6 hrs followed by incubation with [14C]stearoyl-CoA substrate for 30 mins by TLC assay; assay type: organism-based; settings: po; how it was run: as §2

Chain of Acyl-CoA (8-3)-desaturase (O60427 whole entry): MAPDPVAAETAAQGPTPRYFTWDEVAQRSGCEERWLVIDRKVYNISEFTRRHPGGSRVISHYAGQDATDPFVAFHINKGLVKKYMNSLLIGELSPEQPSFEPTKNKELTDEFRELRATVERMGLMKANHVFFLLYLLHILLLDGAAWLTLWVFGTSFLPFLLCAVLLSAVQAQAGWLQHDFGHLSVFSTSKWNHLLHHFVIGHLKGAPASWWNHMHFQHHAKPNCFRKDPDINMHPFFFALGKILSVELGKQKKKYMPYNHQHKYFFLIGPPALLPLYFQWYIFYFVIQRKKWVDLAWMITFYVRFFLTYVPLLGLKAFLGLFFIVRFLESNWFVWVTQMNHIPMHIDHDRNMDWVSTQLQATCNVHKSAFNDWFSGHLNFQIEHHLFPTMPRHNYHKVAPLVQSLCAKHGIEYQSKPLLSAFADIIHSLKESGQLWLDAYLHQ

## Cc1csc(NC(=O)c2ccc(CNc3ccccc3C)cc2)n1
Acyl-CoA desaturase 1
  IC50: 3.8 nM
[1]
  AUC(0-inf): 2.4 µM·h
Mus musculus [2]
  Activity: 4%
Mus musculus [3]
  Activity: 100%
Mus musculus [4]
  Activity: 22%
Mus musculus [5]
  Activity: 105%
Mus musculus [6]
  inhibition: Dose-dependent effect
[7]
  IC50: > 30000 nM
Mus musculus [8]
  Activity: 4%
[9]
  bioavailability: 15%
[10]
  solubility: 2.4 µM (≈ 0.81 µg/mL)
Mus musculus [11]
  Activity: 24%
Mus musculus [12]
  Activity: 144%
Stearoyl-CoA desaturase
  IC50: 6.4 nM
Mus musculus [13]
  Activity: -2%
Mus musculus [14]
  Activity: Active
Mus musculus [15]
  Activity: 58%
Mus musculus [16]
  Activity: 109%
[17]
  Papp: 12.7 ×10⁻⁶ cm/s
Mus musculus [18]
  Activity: 120%
Mus musculus [19]
  Activity: 82%
Mus musculus [20]
  Activity: 41%
Mus musculus [21]
  inhibition (INH): Dose-dependent effect
